Test results from ChEMBL document CHEMBL3785055, “Arginine-linked neomycin B dimers: synthesis, rRNA binding, and resistance enzyme activity” (Medchemcomm, 2016).
In brackets after ≈: the same amount, converted by molar mass. Activity calls are given as the source filed them. The rule behind the calls is not given here.

How the values were obtained:
[1] = system: Escherichia coli; assay: Displacement of F-NEO from Escherichia coli rRNA A-site at 0.1 uM by fluorescence assay
In short: (§1)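 Single-point competitive screen: compound at 0.1 μM added to 0.1 μM F-NEO:A-site RNA complex. Displacement read as emission increase over complex alone (ΔF), expressed as % of fluorescence of 0.1 μM F-NEO. Buffer 10 mM HEPES, 50 mM NaCl, 0.4 mM EDTA, pH 7.0; at least duplicates.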

[2] = organism: Homo sapiens; assay: Displacement of F-NEO from human rRNA A-site at 0.1 uM by fluorescence assay; in short: as §1
[3] = Selectivity factor, ratio of IC50 for human rRNA A-site to IC50 for Escherichia coli rRNA A-site
In short: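 Ratio from F-NEO displacement titrations, 0.002–2.0 μM compound against 0.1 μM F-NEO:A-site complex (485/535 nm). Measured IC50 stands in for the unmeasurable competition constants in Kd(human)/Kd(E. coli) = 5.75 × K(E. coli)/K(human). Buffer 10 mM HEPES, 50 mM NaCl, 0.4 mM EDTA, pH 7.0.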

[4] = system: Escherichia coli; assay: Activity at Escherichia coli AAC(3)-4 at 100 uM in presence of AcCoA by Ellmans method relative to NEO
In short: (§2)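 Acetylation followed by Ellman's method at 412 nm, 2 mM DTNB, 100 μM compound, 25 °C, triplicate, rates normalized to NEO. AcCoA 500 μM for Eis, 150 μM for AAC(3)-IV; enzyme 0.5 μM for Eis, 0.125 μM for AAC(3)-IV; 50 mM buffer.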

[5] = system: Staphylococcus aureus; assay: Activity at Staphylococcus aureus AAC(6')-1e/APH(2'')-1a in presence of AcCoA by Ellmans method relative to NEO
[6] = system: Staphylococcus aureus; assay: Activity at Staphylococcus aureus APH(2'')-1a at 100 uM in presence of […] by […] relative to NEO
[7] = Activity at APH(3')-1a (unknown origin) at 100 uM in presence of […] by […] relative to NEO
[8] = system: Bacillus cereus; assay: Antibacterial activity against Bacillus cereus ATCC 11778 after 16 to 20 hrs by MTT assay; assay type: functional
In short: (§3)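 Strains grown in LB 24 h at 37 °C, 250 rpm; overnight culture diluted 1:1000, grown 4 h, diluted 1:1000 again and added to microplates. Incubation 16–20 h at 37 °C; growth read visually and with MTT (1 mg/mL).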

[9] = Displacement of F-NEO from Escherichia coli rRNA A-site by fluorescence assay
[10] = system: Mycobacterium tuberculosis; assay: Activity at Mycobacterium tuberculosis AAC(2')-1c at 100 uM in presence of AcCoA by Ellmans method relative to NEO
In short: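 N-acetylation by AAC(2')-Ic (0.125 μM enzyme) of 100 μM compound with 150 μM AcCoA and 2 mM DTNB in 100 mM buffer, 25 °C. Thiol release followed at 412 nm (ε = 14,150 M⁻¹cm⁻¹). Rates normalized to neomycin B, triplicate.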

[11] = system: Staphylococcus aureus; assay: Antibacterial activity against Staphylococcus aureus ATCC 25923 after 16 to 20 hrs by MTT assay; assay type: functional; in short: as §3
[12] = system: Staphylococcus epidermidis; assay: Antibacterial activity against Staphylococcus epidermidis ATCC 12228 after 16 to 20 hrs by MTT assay; assay type: functional; in short: as §3
[13] = Activity at Eis (unknown origin) at 100 uM in presence of AcCoA by Ellmans method relative to NEO; in short: as §2
[14] = Displacement of F-NEO from human rRNA A-site by fluorescence assay

SMILES | Activity [1] | Activity [2] | Ratio IC50 [3] | Activity [4] | Activity [5] | Activity [6] | Activity [7] | MIC [8] | IC50 [9] | Activity [10] | MIC [11] | MIC [12] | Activity [13] | IC50 [14]
N=C(N)NCCC[C@H](N)C(=O)NCCCn1cc(-c2cccc(-c3cn(CCCNC(=O)[C@@H](N)CCCNC(=N)N)nn3)c2)nn1 | inactive | inactive |  |  |  |  |  |  |  |  |  |  |  | 
NC[C@@H]1O[C@@H](O[C@H]2[C@H](O[C@H]3O[C@@H](Cn4cc(-c5cc(C(=O)O)cc(-c6cn(C[C@H]7O[C@@H](O[C@@H]8[C@@H](O)[C@H](N)C[C@H](N)[C@H]8O[C@@H]8O[C@@H](CN)[C@H](O)[C@@H](O)[C@@H]8N)[C@H](O)[C@@H]7O[C@H]7O[C@@H](CN)[C@@H](O)[C@H](O)[C@H]7N)nn6)c5)nn4)[C@H](O[C@H]4O[C@@H](CN)[C@@H](O)[C@H](O)[C@H]4N)[C@@H]3O)[C@@H](O)[C@H](N)C[C@@H]2N)[C@@H](N)[C@H](O)[C@H]1O (stereo in doubt) |  |  | 5.6 | Active | inactive | inactive | inactive | 3 µM (≈ 4.35 µg/mL) | 51 µM | inactive | 13 µM (≈ 18.8 µg/mL) | 13 µM (≈ 18.8 µg/mL) | inactive | 50 µM
N=C(N)NCCC[C@H](NC(=O)CCCCNC(=O)c1cc(-c2cn(C[C@@H]3O[C@H](O[C@H]4[C@H](O)[C@@H](N)C[C@@H](N)[C@@H]4O[C@H]4O[C@H](CN)[C@@H](O)[C@H](O)[C@H]4N)[C@@H](O)[C@H]3O[C@H]3O[C@@H](CN)[C@@H](O)[C@H](O)[C@H]3N)nn2)cc(-c2cn(C[C@H]3O[C@@H](O[C@@H]4[C@@H](O)[C@H](N)C[C@H](N)[C@H]4O[C@@H]4O[C@@H](CN)[C@H](O)[C@@H](O)[C@@H]4N)[C@H](O)[C@@H]3O[C@@H]3O[C@H](CN)[C@H](O)[C@@H](O)[C@@H]3N)nn2)c1)C(N)=O (stereo in doubt) |  |  | 7.4 | Active | inactive | inactive | inactive | 3 µM (≈ 5.11 µg/mL) | 52 µM | inactive | > 50 µM | > 50 µM | inactive | 70 µM
